A selection: hits, their analogues and other compounds. The true share with any hit is near 2.8%.
Yeast life ext – extends the lifespan of yeast; S. cerevisiae growth with nicotinamide, OD615; deaD strain in restrictive glucose medium; inhibition of the nicotinamide effect, % at 10 µM; actives 0.68% (n = 130,000);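 active means inhibition above a set limit, placed 3 SD over the median of all compounds, cut at about 26% in these data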;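 further: 0% = nicotinamide-treated wells and 100% = cells grown without nicotinamide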
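Assay system: engineered S. cerevisiae DeaD replicative-lifespan strain, galactose-grown log-phase cells; Buffer or medium: CSMM-D glucose medium, restrictive; Probe or stimulus: nicotinamide 1.5 mM; Compound: single dose 10 µM compound, 0.25% DMSO; Schedule: 4 h preincubation then 48 h treatment at 30 °C; Technique: OD615 measurement.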
TNAP act hiacc – TNAP (human) activation, high acceptor. P05186. purified TNAP, CDP-star luminescence, 1 M DEA, 30 min; hits give high values; 0 = EDTA background, 1 = DMSO-only activity. activation factor at 20 µM. 200,000 tested, under 10 active. AID 1136;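 active means activation factor at least 2 at 20 µM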
Target sequence (P05186 whole entry, looked up): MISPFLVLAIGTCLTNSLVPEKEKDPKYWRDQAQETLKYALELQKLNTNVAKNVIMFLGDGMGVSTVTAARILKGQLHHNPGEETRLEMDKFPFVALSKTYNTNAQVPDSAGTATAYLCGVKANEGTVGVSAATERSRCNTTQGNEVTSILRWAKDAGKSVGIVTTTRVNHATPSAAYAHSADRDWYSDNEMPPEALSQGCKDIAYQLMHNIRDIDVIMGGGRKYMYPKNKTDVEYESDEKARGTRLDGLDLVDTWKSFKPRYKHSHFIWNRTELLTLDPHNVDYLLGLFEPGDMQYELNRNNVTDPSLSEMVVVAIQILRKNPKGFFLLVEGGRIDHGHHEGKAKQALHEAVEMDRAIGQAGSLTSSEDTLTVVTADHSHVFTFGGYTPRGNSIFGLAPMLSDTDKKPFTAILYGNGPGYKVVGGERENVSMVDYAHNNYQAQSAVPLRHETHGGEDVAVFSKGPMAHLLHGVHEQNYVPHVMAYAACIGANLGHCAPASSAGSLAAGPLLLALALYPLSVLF
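Control set: EDTA negative control, DMSO positive control / Assay system: human TNAP / Quantity: TNAP 1/800 final / Evaluation: TNAP activation factor scaled between EDTA and DMSO control wells / Measured by: luminescent substrate turnover signal / Compound dosing: one dose, 20 µM / Times: 30 min enzyme reaction at room temperature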
TNAP inh hiacc – inhibitors of human TNAP at high phosphate acceptor concentration. P05186. purified TNAP, CDP-star luminescence, 1 M DEA. inhibition, % at 20 µM. actives 0.03% (n = 200,000);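 active means over 50% inhibition of tissue-nonspecific alkaline phosphatase at 20 µM in the single-dose screen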;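 further: plate controls were DMSO wells for no effect and EDTA-quenched wells as full inhibition for full effect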
Yeast growth inh – reduces growth of yeast BB579 in restrictive medium. inhibition, % at 10 µM. S. cerevisiae BB579 growth, OD615, 48 h. actives 0.51% (n = 140,000);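 active means inhibition above a set limit, 3 SD over the mean compound inhibition, cut at about 44% in these data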
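Test system: DeaD yeast strain BB579 / Buffer or medium: restrictive glucose-based CSMM-D medium / Doses: single 10 µM dose / Schedule: 4 h cell preincubation, 48 h compound exposure, 30 °C humidified / Technique: culture absorbance at 615 nm / Controls: amphotericin B positive control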
RAM inhibit – blocks the yeast RAM network; actives 1.8% (n = 190,000); inhibition, % at 50 µM; S. cerevisiae dse1pr::URA3 reporter, 5-FOA growth OD615, 2 d; analog-sensitive cbk1-as2 kinase mutant strain;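 active means inhibition above a set limit, 3 SD over mean compound inhibition, cut at about 8.4% in these data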;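 further: 0% = DMSO-only wells with no growth and 100% = 10 µM 1-NA-PP1 full growth; inhibition rescues growth on 5-FOA so higher OD means more RAM inhibition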
TNAP inh no acc – TNAP (human) inhibition, acceptor-free conditions; P05186; purified TNAP, CDP-star luminescence, 30 min; inhibition, % at 20 µM; actives 0.26% (n = 200,000);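 active means tissue-nonspecific alkaline phosphatase inhibition above about 50% at 20 µM in the single-dose screen, limit read from the data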;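 further: 0% = DMSO negative control and 100% = EDTA positive control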
RAM efflux-def – RAM network inhibitors in efflux-deficient yeast; shares compounds with RAM inhibit; S. cerevisiae efflux-deficient reporter strain, 5-FOA growth OD615, 2 days; max inhibition, %; 1,200 tested, under 10 active; call rule not given here;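 further: plate controls were vehicle for no effect and reference inhibitor for full effect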
The depositor's hits bear a star; nt = no result given.

SMILES	Yeast life ext	TNAP act hiacc	TNAP inh hiacc	Yeast growth inh	RAM inhibit	TNAP inh no acc	RAM efflux-def
Cn1cc(Cl)c(C(=O)OCC(=O)Nc2nc(-c3ccc(Br)cc3)cs2)n1	nt	1	-1	-15	1	-22	nt
CCOC(=O)c1c(NC(=O)CSc2nnc(Cc3ccccc3)o2)sc(C)c1C	nt	1.1	-7	-35	14*	-8	4
CCOc1ccccc1-n1c(=S)sc2c(=O)n(-c3ccccc3)c(=S)[nH]c21	nt	1	-3	nt	7	-6	nt
COc1ccc(S(=O)(=O)N(C)C)cc1NC(=O)COC(=O)c1nn(C)c(=O)c2ccccc12	nt	1	-1	nt	2	1	nt
COc1cc(/C=N/NC(=O)c2cccc([N+](=O)[O-])c2)ccc1OCc1ccccc1	-16	1	-3	-41	3	-5	nt
Cc1ccc(C)c(C(=O)COC(=O)c2cc([N+](=O)[O-])ccc2NCCO)c1	-8	1	-2	-27	13*	-4	1
CC(=O)N(CCC(c1ccccc1)c1ccco1)Cc1cccs1 (stereo unspecified)	-8	1	-1	-51	28*	-4	2
CCOC(=O)C1=C(O)/C(=C/c2cc(OC)c(O)c(OC)c2)SC1=Nc1ccc(OC)cc1	4	0.7	34	-15	16*	9	10
COc1ccccc1-n1c(COc2ccccc2-c2ccccc2)nnc1SCC(=O)c1c(N)n(C)c(=O)n(C)c1=O	0	1.1	-7	-50	14*	-10	8
N#Cc1nc(Cc2ccccc2)oc1N1CCC(Cc2ccccc2)CC1	1	1	-3	-38	13*	-11	7
O=C(CSCc1ccc(Cl)cc1)Nc1cccc(C(=O)Nc2ccccc2C(=O)O)c1	-15	1	3	-43	14*	-13	1
O=C1c2ccc(Oc3ccc4c(c3)C(=O)N(CCCCO)C4=O)cc2C(=O)N1CCCCO	-2	1	-2	-2	7	-9	nt
c1ccc(-c2ccc(C3=Nn4c(nnc4-c4cc(-c5ccccc5)n[nH]4)SC3)cc2)cc1	-14	1	-4	-77	4	-18	nt
CCOCCCN1C(=O)CN(C2CCC(C)CC2)C(=O)C1c1ccc(C)cc1 (stereo unspecified)	nt	1	-3	nt	0	-4	nt
COc1ccc(C2CC(c3ccccc3)=NN2C(=O)COC(=O)c2cc(S(=O)(=O)N3CCOCC3)ccc2F)cc1 (stereo unspecified)	5	1	-3	-20	5	-15	nt
CC(=O)c1c(C)nn(CC(O)COc2ccc3ccccc3c2)c1C (stereo unspecified)	nt	1	0	nt	0	-14	nt
N#C/C(=C\C1=C(N2CCOCC2)C(=C/c2cccc([N+](=O)[O-])c2)/CC1)C(=O)Nc1ccccc1F	6	0.6	41	-56	11*	38	3
Cn1ccc(C(=O)OCC(=O)Nc2cccc3ccccc23)n1	nt	1.1	-6	nt	0	-16	nt
O=S(=O)(c1ccc2ccccc2c1)N1CCC(c2nc(-c3ccncc3)no2)CC1	nt	0.9	5	10	0	3	nt
Cc1ccc(OCC(O)Cn2c3ccccc3c3ccccc32)cc1 (stereo unspecified)	-17	1	-2	-60	12*	-3	2
CCOC(=O)CN1CCS(=O)(=O)CC1	nt	1	-3	nt	3	-6	nt
CCOC(=O)c1c(-c2ccc(C)o2)csc1NC(=O)CN1CCCCC1	nt	1	1	nt	0	-6	nt
O=C1C2CC=CCC2C(=O)N1c1nc2n(n1)C(c1ccccc1)CC(c1ccccc1)N2 (stereo unspecified)	-7	1.1	-6	-59	0	-10	nt
COCCOC(=O)c1c(C)oc2ccc(OC(=O)c3c(OC)cccc3OC)cc12	-7	1	0	-34	12*	-4	1
CCN(CC)S(=O)(=O)c1cccc(-c2nnc(SCc3nc4ccccc4s3)o2)c1	-7	1	-3	-74	15*	-12	3
Cc1ccc(-n2c(O)c(/C=N/c3ncn[nH]3)c3ccccc3c2=O)cc1	nt	1	-1	nt	12*	-75	2
